# In ChEMBL document CHEMBL2331531, “Synthesis and biological evaluation of urea derivatives as highly potent and selective rho kinase inhibitors” (J Med Chem, 2013):
# Tests used:
# [1] = Inhibition of ROCK-mediated myosin light chain bisphosphorylation in rat A7R5 cells after 1 hr by fluorescence assay in presence of L-alpha-lysophosphatidic acid; type: cell-based
# How it was run: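 A7r5 cells in 20% FBS DMEM, plated 5000/well overnight, serum-starved 4 h in 0.05% FBS DMEM; compound 13333 nM to 18 nM final for 1 h, then 10 μM LPA 10 min; fixed, permeabilized, anti-ppMLC plus IR800 secondary; infrared scan, ppMLC signal normalized to TO-PRO-3 nuclear signal. IC50 as mean of two or more experiments.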
# [2] = target: Rho-associated protein kinase 2 (Homo sapiens, UniProt O75116); assay: Inhibition of ROCK2 (unknown origin) after 4 hrs by HTRF assay
# Sequence of Rho-associated protein kinase 2 (O75116 whole entry): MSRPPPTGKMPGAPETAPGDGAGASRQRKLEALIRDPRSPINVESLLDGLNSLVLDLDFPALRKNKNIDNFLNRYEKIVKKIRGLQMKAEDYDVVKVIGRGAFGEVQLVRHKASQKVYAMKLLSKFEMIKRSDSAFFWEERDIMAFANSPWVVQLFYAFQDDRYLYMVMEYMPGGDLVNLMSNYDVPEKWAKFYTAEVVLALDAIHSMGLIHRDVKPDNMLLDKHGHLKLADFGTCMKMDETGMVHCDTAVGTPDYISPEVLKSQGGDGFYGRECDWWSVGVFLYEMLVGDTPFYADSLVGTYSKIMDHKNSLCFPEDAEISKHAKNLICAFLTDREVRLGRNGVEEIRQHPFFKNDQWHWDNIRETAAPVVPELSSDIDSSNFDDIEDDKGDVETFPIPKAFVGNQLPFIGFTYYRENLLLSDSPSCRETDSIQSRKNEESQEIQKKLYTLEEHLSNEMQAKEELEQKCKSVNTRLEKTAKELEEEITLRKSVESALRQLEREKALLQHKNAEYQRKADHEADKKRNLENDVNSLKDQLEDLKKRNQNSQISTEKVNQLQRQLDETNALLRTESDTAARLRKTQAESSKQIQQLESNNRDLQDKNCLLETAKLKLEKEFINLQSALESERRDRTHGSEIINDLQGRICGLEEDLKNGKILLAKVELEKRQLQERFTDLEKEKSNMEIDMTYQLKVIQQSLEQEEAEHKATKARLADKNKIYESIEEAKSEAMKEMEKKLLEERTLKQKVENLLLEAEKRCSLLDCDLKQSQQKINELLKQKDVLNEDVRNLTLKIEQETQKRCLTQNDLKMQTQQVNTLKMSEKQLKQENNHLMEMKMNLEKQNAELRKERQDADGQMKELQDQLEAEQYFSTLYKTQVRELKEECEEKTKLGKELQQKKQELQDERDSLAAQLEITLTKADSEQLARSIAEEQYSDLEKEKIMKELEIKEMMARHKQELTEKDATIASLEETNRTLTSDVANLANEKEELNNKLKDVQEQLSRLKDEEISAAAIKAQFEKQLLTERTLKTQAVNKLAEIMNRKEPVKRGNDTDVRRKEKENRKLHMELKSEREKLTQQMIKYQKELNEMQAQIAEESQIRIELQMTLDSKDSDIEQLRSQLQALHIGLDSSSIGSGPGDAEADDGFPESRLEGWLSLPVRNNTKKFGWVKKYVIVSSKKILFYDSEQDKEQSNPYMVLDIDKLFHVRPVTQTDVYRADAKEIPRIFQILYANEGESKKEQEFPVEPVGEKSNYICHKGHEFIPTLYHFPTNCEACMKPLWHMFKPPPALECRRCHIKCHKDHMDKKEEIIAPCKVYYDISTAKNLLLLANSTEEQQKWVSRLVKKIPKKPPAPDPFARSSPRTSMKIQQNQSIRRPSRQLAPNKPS
# [3] = Inhibition of PKA (unknown origin) after 70 mins by luminescence assay; set-up: species or system Homo sapiens
# [4] = Half life in human liver microsomes; type: ADME, Microsome
# [5] = Cmax in Sprague-Dawley rat at 1 mg/kg, iv by LC-MS/MS analysis; type: ADME, organism-based; set-up: dose 1 mg/kg, route intravenous; conditions: in vivo
# [6] = Aqueous solubility in potassium phosphate buffer at pH 5.5 after 24 hrs by HPLC analysis; type: physicochemical; conditions: pH 5.5, 24 h
# [7] = Oral bioavailability in Sprague-Dawley rat at 2 mg/kg by LC-MS/MS analysis; type: ADME, organism-based; conditions: in vivo
# [8] = Half life in Sprague-Dawley rat at 1 mg/kg, iv by LC-MS/MS analysis; type: ADME, organism-based; set-up: dose 1 mg/kg, route intravenous; conditions: in vivo
# [9] = target: CYP3A4 (Homo sapiens, UniProt P08684); assay: Inhibition of CYP3A4 (unknown origin)-mediated midazolam hydroxylation to 1'-Hydroxymidazolam at 10 uM relative to control; type: ADME; conditions: probe midazolam
# Sequence of CYP3A4 (P08684 whole entry): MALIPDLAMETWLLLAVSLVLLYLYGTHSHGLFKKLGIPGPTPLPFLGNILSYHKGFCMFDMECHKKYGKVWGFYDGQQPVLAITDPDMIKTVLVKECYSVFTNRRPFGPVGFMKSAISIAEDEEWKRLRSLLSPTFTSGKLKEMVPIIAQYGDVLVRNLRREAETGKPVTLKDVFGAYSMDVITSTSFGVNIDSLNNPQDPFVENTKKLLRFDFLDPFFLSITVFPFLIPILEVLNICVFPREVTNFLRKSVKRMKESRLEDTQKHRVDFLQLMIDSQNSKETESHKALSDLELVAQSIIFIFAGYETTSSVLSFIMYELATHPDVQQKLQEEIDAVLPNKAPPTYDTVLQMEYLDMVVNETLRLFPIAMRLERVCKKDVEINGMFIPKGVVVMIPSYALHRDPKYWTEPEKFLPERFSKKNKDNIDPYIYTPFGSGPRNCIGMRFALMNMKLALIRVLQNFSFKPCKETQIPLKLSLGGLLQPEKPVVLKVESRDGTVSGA
# [10] = target: T1, CYP1A2 (Homo sapiens, UniProt P05177); assay: Inhibition of CYP1A2 (unknown origin)-mediated phenaceten demethylation to acetaminophen at 10 uM relative to control; type: ADME; conditions: probe phenacetin (printed: phenaceten)
# T1 sequence (P05177 whole entry): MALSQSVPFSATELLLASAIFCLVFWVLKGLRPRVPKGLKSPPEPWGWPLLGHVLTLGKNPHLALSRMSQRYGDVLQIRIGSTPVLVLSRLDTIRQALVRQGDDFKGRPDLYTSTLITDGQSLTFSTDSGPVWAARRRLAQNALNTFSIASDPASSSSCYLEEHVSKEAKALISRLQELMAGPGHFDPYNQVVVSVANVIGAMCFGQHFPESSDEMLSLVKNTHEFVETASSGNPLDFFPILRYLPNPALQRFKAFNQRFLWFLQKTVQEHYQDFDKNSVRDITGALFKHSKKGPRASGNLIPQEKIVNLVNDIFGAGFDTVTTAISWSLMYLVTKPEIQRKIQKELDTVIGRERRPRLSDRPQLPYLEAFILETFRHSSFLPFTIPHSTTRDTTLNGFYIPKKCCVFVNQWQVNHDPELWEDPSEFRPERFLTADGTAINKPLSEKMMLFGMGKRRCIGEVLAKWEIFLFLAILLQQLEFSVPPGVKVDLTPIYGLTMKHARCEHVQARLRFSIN
# [11] = target: Rho-associated protein kinase 1 (Homo sapiens, UniProt Q13464); assay: Inhibition of ROCK1 (unknown origin) after 4 hrs by HTRF assay
# Sequence of Rho-associated protein kinase 1 (Q13464 whole entry): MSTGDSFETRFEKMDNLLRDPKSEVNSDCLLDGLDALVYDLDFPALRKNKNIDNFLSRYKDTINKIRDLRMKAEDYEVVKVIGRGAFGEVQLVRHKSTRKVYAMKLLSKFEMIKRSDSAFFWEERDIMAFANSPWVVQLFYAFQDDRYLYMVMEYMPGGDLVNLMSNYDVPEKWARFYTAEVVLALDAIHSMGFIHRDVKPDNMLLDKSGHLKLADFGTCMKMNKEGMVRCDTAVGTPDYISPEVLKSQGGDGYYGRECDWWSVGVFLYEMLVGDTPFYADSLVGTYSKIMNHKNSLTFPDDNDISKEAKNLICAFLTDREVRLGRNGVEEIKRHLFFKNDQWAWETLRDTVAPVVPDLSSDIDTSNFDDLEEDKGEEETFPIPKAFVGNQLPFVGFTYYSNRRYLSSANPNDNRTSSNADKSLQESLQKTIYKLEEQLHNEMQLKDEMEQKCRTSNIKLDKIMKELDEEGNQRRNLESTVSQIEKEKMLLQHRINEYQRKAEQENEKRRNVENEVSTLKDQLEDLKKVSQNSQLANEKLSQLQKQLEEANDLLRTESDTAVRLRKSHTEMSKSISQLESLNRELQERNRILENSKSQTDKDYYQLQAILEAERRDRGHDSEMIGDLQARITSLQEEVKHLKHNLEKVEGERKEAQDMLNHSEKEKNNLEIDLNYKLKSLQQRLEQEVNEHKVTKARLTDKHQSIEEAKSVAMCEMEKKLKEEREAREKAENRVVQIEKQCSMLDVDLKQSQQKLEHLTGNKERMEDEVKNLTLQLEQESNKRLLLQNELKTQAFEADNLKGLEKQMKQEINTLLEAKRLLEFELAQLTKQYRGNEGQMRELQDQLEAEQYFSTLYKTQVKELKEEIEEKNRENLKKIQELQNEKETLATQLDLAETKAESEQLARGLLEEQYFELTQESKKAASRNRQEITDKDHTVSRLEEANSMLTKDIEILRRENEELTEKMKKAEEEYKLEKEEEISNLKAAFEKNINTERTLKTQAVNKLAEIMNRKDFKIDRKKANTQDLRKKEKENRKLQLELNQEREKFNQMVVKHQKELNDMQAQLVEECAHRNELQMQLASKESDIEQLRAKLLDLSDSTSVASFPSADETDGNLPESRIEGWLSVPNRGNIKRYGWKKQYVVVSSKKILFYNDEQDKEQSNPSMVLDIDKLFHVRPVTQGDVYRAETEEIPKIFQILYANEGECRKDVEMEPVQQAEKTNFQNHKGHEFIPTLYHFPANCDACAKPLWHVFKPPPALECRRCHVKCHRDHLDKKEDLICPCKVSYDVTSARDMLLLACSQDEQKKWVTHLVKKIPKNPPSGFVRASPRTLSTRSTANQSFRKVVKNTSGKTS
# [12] = AUC in Sprague-Dawley rat at 1 mg/kg, iv by LC-MS/MS analysis; type: ADME, organism-based, Plasma; set-up: dose 1 mg/kg, route intravenous; conditions: Sprague-Dawley, plasma
# [13] = target: CYP2C9 (Homo sapiens, UniProt P11712); assay: Inhibition of CYP2C9 (unknown origin)-mediated tolbutamide hydroxylation to hydroxy tolbutamide at 10 uM relative to control; type: ADME; conditions: probe tolbutamide
# Sequence of CYP2C9 (P11712 whole entry): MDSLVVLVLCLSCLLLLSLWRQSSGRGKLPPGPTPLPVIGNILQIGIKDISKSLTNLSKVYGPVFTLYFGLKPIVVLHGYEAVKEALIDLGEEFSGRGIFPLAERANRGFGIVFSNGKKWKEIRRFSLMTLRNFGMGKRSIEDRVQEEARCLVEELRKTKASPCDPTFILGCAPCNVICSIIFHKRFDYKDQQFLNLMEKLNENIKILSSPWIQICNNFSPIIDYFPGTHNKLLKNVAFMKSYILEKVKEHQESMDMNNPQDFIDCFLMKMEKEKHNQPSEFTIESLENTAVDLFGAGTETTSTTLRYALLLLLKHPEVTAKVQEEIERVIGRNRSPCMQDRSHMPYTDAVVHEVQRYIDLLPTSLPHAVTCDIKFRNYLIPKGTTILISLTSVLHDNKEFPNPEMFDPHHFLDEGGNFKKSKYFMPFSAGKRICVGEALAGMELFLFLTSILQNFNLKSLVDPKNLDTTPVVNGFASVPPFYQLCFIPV
# [14] = Volume of distribution in Sprague-Dawley rat at 1 mg/kg, iv by LC-MS/MS analysis; type: ADME, organism-based; set-up: dose 1 mg/kg, route intravenous; conditions: in vivo
# [15] = Clearance in Sprague-Dawley rat at 1 mg/kg, iv by LC-MS/MS analysis; type: ADME, organism-based; set-up: dose 1 mg/kg, route intravenous; conditions: in vivo
# [16] = target: CYP2D6 (Homo sapiens, UniProt P10635); assay: Inhibition of CYP2D6 (unknown origin)-mediated bufuralol hydroxylation to 4'-Hydroxybufuralol at 10 uM relative to control; type: ADME; conditions: probe bufuralol
# Sequence of CYP2D6 (P10635 whole entry): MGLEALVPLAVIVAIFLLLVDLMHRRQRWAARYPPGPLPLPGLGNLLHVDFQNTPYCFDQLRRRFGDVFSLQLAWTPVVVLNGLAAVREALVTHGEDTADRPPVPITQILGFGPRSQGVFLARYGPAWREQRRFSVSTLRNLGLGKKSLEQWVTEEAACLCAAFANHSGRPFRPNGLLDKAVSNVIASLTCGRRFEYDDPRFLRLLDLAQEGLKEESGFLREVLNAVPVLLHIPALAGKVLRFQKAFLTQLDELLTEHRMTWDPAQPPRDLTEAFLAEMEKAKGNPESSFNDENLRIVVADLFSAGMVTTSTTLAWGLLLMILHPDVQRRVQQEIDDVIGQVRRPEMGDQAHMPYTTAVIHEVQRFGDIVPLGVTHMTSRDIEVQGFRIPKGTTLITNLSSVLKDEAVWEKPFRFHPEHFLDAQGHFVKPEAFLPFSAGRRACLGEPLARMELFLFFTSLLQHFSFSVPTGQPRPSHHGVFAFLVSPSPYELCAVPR
# [17] = target: MAP kinase p38 (Homo sapiens, UniProt O15264+Q15759+Q16539+P53778); assay: Inhibition of p38 (unknown origin) using biotinylated Flag-ATF2 as substrate after 30 mins by HTRF assay; type: protein assay
# [18] = target: Mitogen-activated protein kinase 10 (Homo sapiens, UniProt P53779); assay: Inhibition of JNK3 alpha1 (unknown origin) using biotinylated Flag-ATF2 as substrate after 15 mins by HTRF assay
# Sequence of Mitogen-activated protein kinase 10 (P53779 whole entry): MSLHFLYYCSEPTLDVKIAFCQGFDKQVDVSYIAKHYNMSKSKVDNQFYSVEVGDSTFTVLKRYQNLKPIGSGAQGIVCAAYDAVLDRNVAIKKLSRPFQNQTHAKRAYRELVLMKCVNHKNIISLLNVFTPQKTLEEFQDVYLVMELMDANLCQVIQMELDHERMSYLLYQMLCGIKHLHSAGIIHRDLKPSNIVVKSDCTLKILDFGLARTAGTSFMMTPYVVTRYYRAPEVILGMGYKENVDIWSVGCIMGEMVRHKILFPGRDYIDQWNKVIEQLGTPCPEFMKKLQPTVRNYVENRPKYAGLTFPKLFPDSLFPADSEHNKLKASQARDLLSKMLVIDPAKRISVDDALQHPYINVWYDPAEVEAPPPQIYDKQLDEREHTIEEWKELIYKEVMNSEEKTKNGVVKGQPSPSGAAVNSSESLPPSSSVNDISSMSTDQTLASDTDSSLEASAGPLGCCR
Compound,IC50 [1] [nM],IC50 [2] [nM],IC50 [3] [nM],half-life [4] [min],other results
O=C(Nc1ccc(-c2cn[nH]c2)cc1)NC(CCO)c1ccccc1 (stereo not drawn),48,1,438,> 120,–
O=C(Nc1ccc(-c2cn[nH]c2)cc1)NC(CO)c1ccccc1 (stereo not drawn),150,2,389,> 120,–
CN(C)CCC(NC(=O)Nc1ccc(-c2cn[nH]c2)cc1)c1ccccc1 (stereo not drawn),40,2,238,> 60,Cmax [5]: 200 nM; solubility [6]: soluble; bioavailability [7]: 0%; half-life [8]: 144 min; inhibition at 10 µM [9]: 10%; inhibition at 10 µM [10]: -1%; IC50 [11]: 6 nM; AUC [12]: 0.5 µM·h; inhibition at 10 µM [13]: 16%; Vd [14]: 20 L/kg; clearance [15]: 91 mL/min/kg; inhibition at 10 µM [16]: 59%
COc1cccc(CN(CCO)C(=O)Nc2ccc(-c3cn[nH]c3)cc2OCCO)c1,220,< 1,615,–,–
COc1cccc(CN(CCN(C)C)C(=O)Nc2ccc(-c3cn[nH]c3)cc2OCCN(C)C)c1,–,170,–,–,–
COc1cccc(CN(CCN(C)C)C(=O)Nc2ccc(-c3cn[nH]c3)cn2)c1,28,2,470,17,solubility [6]: soluble; inhibition at 10 µM [9]: 8%; inhibition at 10 µM [10]: -21%; IC50 [11]: 10 nM; inhibition at 10 µM [13]: 5%; inhibition at 10 µM [16]: 51%
COc1cccc(CN(C(=O)Nc2ccc(-c3cn[nH]c3)cc2)C(C)C)c1,67,3,18400,11,–
COCCN(Cc1cccc(OC)c1)C(=O)Nc1ccc(-c2cn[nH]c2)cc1,180,17,10500,21,–
COc1cccc(CN(CCN)C(=O)Nc2ccc(-c3cn[nH]c3)cc2)c1,8,< 1,72,> 120,–
COc1cccc(CN(CCN2CCCC2)C(=O)Nc2ccc(-c3cn[nH]c3)cc2)c1,6,3,541,25,Cmax [5]: 480 nM; solubility [6]: soluble; bioavailability [7]: 0%; half-life [8]: 60 min; IC50 [17]: > 20000 nM; inhibition at 10 µM [9]: 34%; inhibition at 10 µM [10]: 0%; IC50 [11]: 13 nM; IC50 [18]: > 20000 nM; AUC [12]: 0.6 µM·h; inhibition at 10 µM [13]: 24%; Vd [14]: 4.4 L/kg; clearance [15]: 71 mL/min/kg; inhibition at 10 µM [16]: 88%
COc1cccc(CN(CCCN2CCCC2)C(=O)Nc2ccc(-c3cn[nH]c3)cc2)c1,18,5,228,59,–
COc1cccc(CN(CCN2CCOCC2)C(=O)Nc2ccc(-c3cn[nH]c3)cc2)c1,138,13,3820,3,Cmax [5]: 1200 nM; solubility [6]: soluble; bioavailability [7]: 4%; half-life [8]: 132 min; IC50 [17]: > 20000 nM; inhibition at 10 µM [9]: 51%; inhibition at 10 µM [10]: -37%; IC50 [11]: 58 nM; IC50 [18]: > 20000 nM; AUC [12]: 0.6 µM·h; inhibition at 10 µM [13]: 68%; Vd [14]: 3.5 L/kg; clearance [15]: 63 mL/min/kg; inhibition at 10 µM [16]: 82%
COc1cccc(CN(CCCN2CCOCC2)C(=O)Nc2ccc(-c3cn[nH]c3)cc2)c1,84,4,724,4,–
COc1cccc(CN(CCN2CCCCC2)C(=O)Nc2ccc(-c3cn[nH]c3)cc2)c1,17,5,338,11,Cmax [5]: 530 nM; solubility [6]: soluble; bioavailability [7]: 0%; half-life [8]: 60 min; IC50 [17]: > 20000 nM; inhibition at 10 µM [9]: 61%; inhibition at 10 µM [10]: 18%; IC50 [11]: 14 nM; IC50 [18]: > 20000 nM; AUC [12]: 0.4 µM·h; inhibition at 10 µM [13]: 56%; Vd [14]: 4.3 L/kg; clearance [15]: 86 mL/min/kg; inhibition at 10 µM [16]: 87%
COc1cccc(CN(CCCN2CCCCC2)C(=O)Nc2ccc(-c3cn[nH]c3)cc2)c1,75,4,822,14,–
O=C(Nc1ccc(-c2cn[nH]c2)cc1F)N(CCO)Cc1ccccc1,33,14,1020,> 120,–
COc1cccc(C(CCO)NC(=O)Nc2ccc(-c3cn[nH]c3)cc2)c1 (stereo not drawn),40,2,4870,112,Cmax [5]: 12000 nM; solubility [6]: soluble; bioavailability [7]: 4%; half-life [8]: 42 min; inhibition at 10 µM [9]: 37%; inhibition at 10 µM [10]: 3%; IC50 [11]: 11 nM; AUC [12]: 7.9 µM·h; inhibition at 10 µM [13]: 67%; Vd [14]: 0.25 L/kg; clearance [15]: 5.9 mL/min/kg; inhibition at 10 µM [16]: 37%
O=C(Nc1ccccc1)Nc1ccc(-c2cn[nH]c2)cc1,–,304,> 20000,–,–
O=C(NCCc1ccccc1)Nc1ccc(-c2cn[nH]c2)cc1,> 2700,88,3100,–,–
O=C(NCCCc1ccccc1)Nc1ccc(-c2cn[nH]c2)cc1,–,1020,> 20000,–,–

Compound,IC50 [1] [nM],IC50 [2] [nM],IC50 [3] [nM],half-life [4] [min],other results
O=C(Nc1ccc(-c2cn[nH]c2)cc1)OCc1ccccc1,> 2700,7,> 20000,–,–
O=C(Nc1ccc(-c2cn[nH]c2)cc1)OCCc1ccccc1,2640,55,> 20000,–,–
O=C(CCc1ccccc1)Nc1ccc(-c2cn[nH]c2)cc1,91,24,266,–,–
O=C(Nc1ccc(-c2cn[nH]c2)cc1)N1CCc2ccccc2C1,–,280,8000,–,–
O=C(NCC1CCCCC1)Nc1ccc(-c2cn[nH]c2)cc1,–,751,> 20000,–,–
COc1cccc(CNC(=O)Nc2ccc(-c3cn[nH]c3)cc2)c1OC,–,253,> 20000,–,–
COc1ccc(CNC(=O)Nc2ccc(-c3cn[nH]c3)cc2)c(OC)c1,–,331,11200,–,–
COc1ccc(OC)c(CNC(=O)Nc2ccc(-c3cn[nH]c3)cc2)c1,–,570,> 20000,–,–
COc1cccc(OC)c1CNC(=O)Nc1ccc(-c2cn[nH]c2)cc1,–,924,13500,–,–
COc1ccc(CNC(=O)Nc2ccc(-c3cn[nH]c3)cc2)cc1OC,–,425,> 20000,–,–
COc1cc(CNC(=O)Nc2ccc(-c3cn[nH]c3)cc2)cc(OC)c1,–,281,> 20000,–,–
COc1ccc(CNC(=O)Nc2ccc(-c3cn[nH]c3)cc2)cc1F,–,357,518,–,–
COc1cccc(CNC(=O)N(C)c2ccc(-c3cn[nH]c3)cc2)c1,–,87,> 20000,–,–
COc1cccc(CNC(=O)N(CCO)c2ccc(-c3cn[nH]c3)cc2)c1,–,611,> 20000,–,–
COc1cccc(CNC(=O)N(CCN(C)C)c2ccc(-c3cn[nH]c3)cc2)c1,–,2980,4200,–,–
COc1cccc(CNC(=O)N(CCN2CCCC2)c2ccc(-c3cn[nH]c3)cc2)c1,–,> 20000,> 20000,–,–
COc1cccc(CNC(=O)N(CCCN(C)C)c2ccc(-c3cn[nH]c3)cc2)c1,–,3320,12000,–,–
CCN(Cc1cccc(OC)c1)C(=O)Nc1ccc(-c2cn[nH]c2)cc1,44,1,4670,25,–
COc1cccc(CN(C(=O)Nc2ccc(-c3cn[nH]c3)cc2)C2CC2)c1,4,1,1700,25,–
